From ChEMBL document CHEMBL4513216, “Probing the Open Global Health Chemical Diversity Library for Multistage-Active Starting Points for Next-Generation Antimalarials” (ACS Infect Dis, 2020)

Assay: Toxicity liver stage against HepG2, at 10uM
Format: cell-based
Parameters: test concentration 10 uM, cell line HepG2-A16-CD81EGFP
Details: human, HepG2-A16-CD81EGFP cells; read-out: INHIBITION
How it was run: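 Uninfected HepG2-A16-CD81EGFP cells, 3 × 10^3 per well, 1536-well, plated on prespotted compound at 10 μM final, parasite-free screening media added to match infected plates; puromycin 10 μM positive, DMSO 0.5% negative; run in parallel with 48 h PbLuc assay at 37 °C, 5% CO2; viability by CellTiter-Glo luminescence, normalized to controls.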

Structure (SMILES) | cytotoxicity at 10 µM [%]
COCC(=O)N[C@H](C)c1c(-c2ccc(Cl)cc2)noc1C(=O)O | 1.05
CC1=C[C@@H](CC#N)[C@H](C(C)C)C[C@H]1CC(=O)N1CCN(CCO)CC1 | 4.62
Cc1nc2cc(C(=O)N(CCC#N)CC3CCCO3)ccc2[nH]1 (stereo unspecified) | -0.58
O=C(CCc1nc2cccnc2[nH]1)NCc1ccncc1 | 3.72
CS(=O)(=O)NCC1CCN(C(=O)Oc2ccccc2)CC1 | -151
CCc1c(C)nc2n(c1=O)CC(C(=O)Nc1ncccc1C)CS2 (stereo unspecified) | 7.14
O=S(=O)(NCCn1ccc(-c2ccccn2)n1)C1CC1 | -1.04
CC(=O)N1CCCC2(CCN(C(=O)c3nccnc3N)CC2)C1 | 3.47
C[C@H]1C[C@H]2CN(S(=O)(=O)c3ccc(F)cc3)CC[C@@H]2O1 | 2.97
CCCNC(=O)c1nc2c(o1)CN(c1ncccn1)C2 | 1.95
O=C(NC[C@H]1OC[C@@H]2CCN(c3ccccn3)C[C@@H]21)c1ccco1 | 1.32
COCC1CN(Cc2ccsc2)Cc2cnn(C)c21 (stereo unspecified) | 5.58
Cc1nocc1C(=O)N1CCc2c(CN(C)C)nn(C)c2C1 | -0.567
CC(C)CNC(=O)c1nc2c(s1)CCN(C(=O)c1ccc(Cl)cc1)CC2 | 7.4
C[C@H]1C[C@@H]2CCN(C(=O)c3ccccn3)C[C@H]2O1 | 4.17
C[C@@H]1C[C@H]2CN(C(=O)c3ccncn3)C[C@H]2O1 | 0.748
CC(C)CC(=O)N1CC[C@H]2C[C@H](c3nccs3)O[C@@H]2C1 | -0.966
O=C(c1cc(-n2cnnn2)ccc1Cl)N1CCCCCC1 | 5.56
O=C(Cn1ccc2c(Cl)cccc21)N1CCCC1 | 0.583
CC(C)CN1CCCC2(CCN(C(=O)c3cnccn3)C2)C1 (stereo unspecified) | 2.39
CCN(CC)CCNC(=O)c1ccn(COc2cc(C)cc(C)c2)n1 | 4.36
CN(C)[C@@H]1CN(C(=O)c2cc3cccc(F)c3[nH]2)C[C@H]1O | -1.49
CC(=O)N1CCC(c2c(CN(C)C)cnc3cc(C)nn23)CC1 | 2.54

Structure (SMILES) | cytotoxicity at 10 µM [%]
Cc1noc(C)c1CC(=O)N1CCCC(Cc2ccccn2)C1 (stereo unspecified) | 4.75
CC(C)CC(=O)N1CCCC1c1cc(CO)[nH]n1 (stereo unspecified) | 3.05
CC(=O)N1CCc2nc(C3CCN(c4ncccn4)C3)ncc2C1 (stereo unspecified) | -30
CCc1cc(C(=O)N2CCC(O)(Cn3ccc4ccncc43)CC2)no1 | -18.7
COCCC(=O)N1CCC(c2nc(O)cc(-c3ccncc3)n2)C1 (stereo unspecified) | -25
CN(C)CC(=O)N1CC(c2nn(C)c3nccnc23)C1 | -6.26
Cc1nc(O)c2nnn(C[C@H]3CCCN3C(=O)c3ccccc3C)c2n1 | -7.36
O=C(c1ccccc1)N1CC2(CCNC2)OCc2ccccc21 (stereo unspecified) | 13
NC(=O)CS(=O)(=O)Cc1csc(-c2ccc(F)cc2)n1 | -4.95
CN(CC(N)=O)Cc1csc(-c2ccc(F)cc2)n1 | 2.5
COc1cccc(CNCCc2cccc(C(N)=O)c2)c1 | 9.83
CCOc1ccc(NC(=O)c2cc(C)c(C)o2)cc1CO | 3.78
COCCN(CCOC)C(=O)c1ccoc1C | 6.72
CC(NCc1cccc(COC2CCCC2)c1)c1cnn(C)c1 (stereo unspecified) | 4.34
CCC(C#N)NC(=O)CCNC(=O)C(C)(C)C (stereo unspecified) | -1.55
CC(C)N(CC(=O)Nc1cccc(C(=O)N(C)C)c1)C1CC1 | -4.81
COc1cccc(COCC(=O)NC(C(N)=O)c2ccccc2F)c1 (stereo unspecified) | -4.55
CNC(=O)c1cc(NC(=O)NC2CC2)ccc1F | 5.13
COC(=O)CCNC(=O)c1nnn(-c2ccccc2)c1C(F)(F)F | -4.27
CCNc1cc2c(nn1)CCN(C(=O)C1COc3ccccc3C1)C2 (stereo unspecified) | -4.83
COCc1ccc(C(=O)N2CCN(CCS(C)(=O)=O)CC2)cc1 | -1.33
CCCOC1CCCN(C(=O)c2ccnc(N3CCN(C)CC3)c2)C1 (stereo unspecified) | -5.7
O=C(Nc1cccc(F)c1)N1CCN(Cc2noc(C3CC3)n2)CC1 | 3.8

Structure (SMILES) | cytotoxicity at 10 µM [%]
CC(=O)N(C)CC(=O)NC1(c2ccc(F)cc2)CCCC1 | 0.747
CN(CC(O)COc1ccc(C(F)(F)F)cc1)C(=O)Nc1nncs1 (stereo unspecified) | -11.1
c1ccc2c(c1)OCCCC2NCc1nnc2n1CCCCC2 (stereo unspecified) | -0.044
COCC(NC(=O)c1cc(C)n(C)n1)c1cccc(C(F)(F)F)c1 (stereo unspecified) | 9.43
CC(C)CCn1ccc(NC(=O)N2CCCC2CN2CCOCC2)n1 (stereo unspecified) | -2.16
Cc1cn2c(n1)CCC(NC(=O)COCCOc1ccccc1)C2 (stereo unspecified) | -4.44
COc1ccc(C2CCCCCN2S(N)(=O)=O)cc1 (stereo unspecified) | 8.87
COc1ccccc1N1CCCC(Nc2nccnc2C#N)C1 (stereo unspecified) | 18.3
CCC(CNC(=O)c1nc(=O)[nH][nH]1)Oc1ccccc1C(F)(F)F (stereo unspecified) | 1.45
O=c1oc(-c2ccc(F)cc2)nn1CCc1ccccn1 | -5.65
O=C(c1ccccn1)N(CCO)Cc1cc(Br)ccc1F | 9.91
COC(=O)c1ccc(Cl)c(CN(C)Cc2ncnn2C)c1 | -7.81
c1cnn(CCNCc2cnc(N3CCCC3)nc2)c1 | -9.46
CC(CNC1CCN(Cc2ccncc2)CC1)c1ccc(F)cc1F (stereo unspecified) | -9.73
Cc1ccc(NC(=O)NCCc2ccncc2C)c(N(C)C)n1 | 12.9
Cc1ccc(NS(=O)(=O)c2cc(C(=O)O)oc2C)c(Br)c1 | 1.83
CN(C)C(=O)c1cc(NC(=O)N2CCCC(C(F)(F)F)C2)ccn1 (stereo unspecified) | -3.58
Cn1cc(CNCCn2cccn2)c(-c2cccnc2)n1 | -2.34
COCCN1CCN(S(C)(=O)=O)Cc2cccnc21 | 5.7
O=C(c1ccco1)N1CCO[C@@H]2CNCC[C@@H]2C1 | -75.2
Cc1ncnc2c1CCN(C(=O)c1cccn1C)CC2 | -75.1
Cc1cc(CN2C[C@@H]3COC[C@]3(CNC(=O)c3ccno3)C2)no1 | 1.18
O=C(NCCNc1cccnc1)C(c1cccnc1)N1CCCC1 (stereo unspecified) | 4.11

Structure (SMILES) | cytotoxicity at 10 µM [%]
O=C1CCC2(CCCN(C(=O)C3CCCC3)C2)CN1CCc1c[nH]cn1 (stereo unspecified) | -0.699
Cc1ncsc1CCN(C)C(=O)c1ccc(Cn2cnnn2)cc1 | -9.17
Cc1cnc(N(C)CCCc2cnn(C)c2)nc1N(C)C | 2.03
CC1(C)Cc2nc(C(C)(C)C)ncc2C(NC(=O)Cc2nnn[nH]2)C1 (stereo unspecified) | -3.67
CCC(OC)C(=O)NCC1CCN(c2cnn(C)c(=O)c2)CC1 (stereo unspecified) | 7.35
CCN(Cc1ccc(-c2ccccn2)cc1)C1CCS(=O)(=O)C1 (stereo unspecified) | -9.25
Cc1ccc(CN2CCN(Cc3cc(C)n[nH]3)CC2CCO)cc1 (stereo unspecified) | 1.13
COc1ccc(Cl)cc1C(=O)N1C[C@H](C(C)C)[C@@H](N)C1 | 1.17
CCNc1ncc(C2CC(=O)Nc3c2cnn3Cc2ccncc2)cn1 (stereo unspecified) | -6.87
CN1CCC(N(C)CCC(=O)N2CCN(Cc3cccc(F)c3)CC2)C1 (stereo unspecified) | -3.41
COCCn1ccnc1C1CCCN(c2ncnc3c(C)csc23)C1 (stereo unspecified) | 2.57
COc1ccc(C(C(=O)O)N2CCC(Cn3cccn3)CC2)cc1F (stereo unspecified) | 1.81
COCCNc1nc2c(c(NCc3cnc(C)c(C)c3)n1)CCNCC2 | -1.22
CC(O)CCn1ccc2[nH]c(=O)c(C#N)cc2c1=O (stereo unspecified) | 5.66
OCc1ccc(CN2CCC(n3cc(-c4ccc(F)cc4)nn3)CC2)o1 | 5.54
CSc1ccc(CN(CCO)C(=O)CCc2cccc(F)c2)cc1 | 2.93
O=C(c1cnc(C2CC2)nc1O)N1CCN(Cc2ccccc2F)CC1 | -1.83
CC1(C)CN(c2cc(C3CC3)ncn2)C[C@]1(C)O | 1.4
CC(C)n1ccc(CN2CCN(c3cc(NC4CC4)nc(N)n3)CC2)c1 | -1.45
C/C=C(\C)CN1C[C@H](c2cccc(OC)c2)[C@@H](N)C1 | 3.49
CCC(=O)NCc1ccc(N2CCCCC2)cc1 | -6.89
COCCN(Cc1ccc(OC)nc1)Cc1cccs1 | -7.28
Cn1nccc1C(=O)N1CCOC(Cc2cccc(C(F)(F)F)c2)C1 (stereo unspecified) | 5.52

Structure (SMILES) | cytotoxicity at 10 µM [%]
Cc1cnn(CCNCC(=O)NCCOc2ccc(Cl)cc2)c1 | -11.8
Cc1cc(C(=O)N2CCOC(c3nc(C(C)C)n[nH]3)C2)c(C)s1 (stereo unspecified) | -5.72
Cc1ncc2c(n1)CN(CC(=O)Nc1cc(C)on1)CC2 | -12.4
O=C(NCc1csc(Br)c1)N1CCC(O)CC1 | -11.8
CN1CC(C(=O)NCc2ccnc(-n3cccn3)c2)CC1=O (stereo unspecified) | -0.867
CCC1c2ccsc2CCN1C(=O)NCc1ccnc(N(C)C)c1 (stereo unspecified) | -11.9
O=C(Cc1cn2ccsc2n1)N1CCCC(n2cccn2)C1 (stereo unspecified) | -13.6
Cc1nc(C)n(CC2CN(CCOCC(F)(F)F)CCO2)n1 (stereo unspecified) | -1.95
Cc1cc(NC(=O)NCc2cccnc2OC(C)C)n(C)n1 | 3.2
Cc1ncsc1CN1Cc2cnn(C)c2C(COCC2CC2)C1 (stereo unspecified) | 3.04
O=C(NCc1cncc2c1CCN(CC1CCOC1)C2)c1ccno1 (stereo unspecified) | 13
Cc1cccc(CN2CC[C@H]3[C@H]2CCN3C(=O)c2cnn(C)c2)n1 | 14.4
c1cncc(CO[C@H]2CO[C@@]3(CCN(Cc4ccoc4)C3)C2)c1 | -3.24
CCC(=O)N1CC[C@H]2[C@H](C[C@@H](CN3CCCC3)N2c2nccs2)C1 | 10.2
O=C1COC2(CCN(Cc3ccoc3)CC2)CN1 | -11.3
CN1CCCCC12CCN(c1nncs1)CC2 | 6.89
CNC(=O)CN1CCCC12CCN(C(=O)c1ccsc1)CC2 | 4.87
O=C(N[C@@H]1CN(Cc2cccs2)[C@@H]2COC[C@@H]21)C1CCC1 | 9.34
Cc1cc(CN2CC[C@H]3OCC[C@@]3(C(=O)NCc3ccco3)C2)no1 | 6.73
